Measurements published in paper PMC6233868 (Journal of nuclear medicine : official publication, Society …, 2016).
pIC50: −log10 of the molar value. “Also recorded” adds a separate entry of the source. Read-outs that look alike come from different tables or passages of the source.

Assays:
hNIS [1] = target: T1, hNIS (Homo sapiens, UniProt Q92911); type: cell-based
T1 sequence (Q92911 1-643): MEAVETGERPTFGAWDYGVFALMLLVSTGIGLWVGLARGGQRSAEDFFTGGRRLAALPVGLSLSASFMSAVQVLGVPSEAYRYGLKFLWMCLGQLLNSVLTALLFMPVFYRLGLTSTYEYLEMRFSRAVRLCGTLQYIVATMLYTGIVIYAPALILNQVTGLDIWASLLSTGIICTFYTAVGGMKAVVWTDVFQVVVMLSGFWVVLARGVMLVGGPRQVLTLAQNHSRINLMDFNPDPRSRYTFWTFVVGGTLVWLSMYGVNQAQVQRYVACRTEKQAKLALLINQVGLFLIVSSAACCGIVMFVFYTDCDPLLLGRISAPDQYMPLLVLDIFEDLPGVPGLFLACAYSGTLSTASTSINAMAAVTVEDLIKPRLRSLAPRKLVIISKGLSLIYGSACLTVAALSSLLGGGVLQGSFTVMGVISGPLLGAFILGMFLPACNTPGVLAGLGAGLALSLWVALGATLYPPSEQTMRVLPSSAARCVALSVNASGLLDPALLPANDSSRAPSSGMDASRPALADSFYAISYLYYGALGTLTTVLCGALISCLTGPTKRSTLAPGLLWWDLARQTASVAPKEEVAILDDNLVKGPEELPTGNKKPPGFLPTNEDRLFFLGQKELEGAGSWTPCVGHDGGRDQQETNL

NIS = settings: read-out: IC50 for inhibition of [124I]I- uptake; cited from earlier work
hNIS [2] = target: T1, hNIS; type: cell-based; settings: read-out: IC50, inhibition of [18F]SO3F- uptake; HCT116-C19 cells
mouse thyroid = settings: in vivo; cited from earlier work
[3] = PET/CT imaging biodistribution in Balb/c mice; type: in vivo, mouse
Method in brief: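 Female Balb/c mice (4-8 weeks) received NaClO4 (250 mg/kg i.p. in 0.9% NaCl) or an equal volume of saline 1 h before scanning. Dynamic PET ran for 2 h from <1 min after radiotracer injection, followed by CT. Data were corrected and binned into 5 min then 30 min frames. Manual ROIs were drawn at a 10% max-count threshold and reported as %ID (whole body minus tail) and %ID/g.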

[4] = stability of formulated tracer; type: physicochemical
[5] = human serum stability by TLC
[6] = ex vivo biodistribution in Balb/c mice; set-up: species or system mouse; settings: 2.25 h post-injection
Method in brief: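 Female Balb/c mice (4-8 weeks) were pretreated 1 h before the radiotracer with NaClO4 (250 mg/kg i.p. in 0.9% NaCl) or with a saline sham. After the 2 h PET scan, mice were culled by cervical dislocation at 2.25 h post-injection. Thyroid was dissected under a microscope. Tissues were weighed and gamma-counted, giving %ID/g; n = 3, SD.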

hNIS [7] = target: T1, hNIS; type: cell-based; remark: listed apart in the source
HCT116 cells = experiment: [18F]SO3F- uptake in hNIS-negative parental HCT116 cells; type: cell-based, human; settings: presence or absence of NaClO4
[8] = read-out: IC50, inhibition of [99mTc]TcO4- uptake via hNIS
[9] = read-out: IC50, inhibition of anion uptake via hNIS
[10] = normal mice, PET time-activity curves

F[B-](F)(F)F [BF4^-, tetrafluoroborate]
pIC50 (hNIS [1]; [8]): 5.35 to 6.54

[O-][Cl+3]([O-])([O-])O [ClO4^-, perchlorate]
pIC50 (NIS): 7.00

I [I^-, iodide]
pIC50 (hNIS [1]; [8]): 5.33 to 5.57
pIC50 (hNIS [1]; [9]): < 5.57

O=S(=O)(O)F [SO3F^-, fluorosulfate]
pIC50 (hNIS [1]; [8]): 6.25 to 6.26
pIC50 (hNIS [1]; [9]): 6.25
pIC50 (hNIS [2]): 5.80
inhibition of radioiodide uptake in mouse thyroid (mouse thyroid): inhibit radioiodide uptake

[O]=[Tc](=[O])(=[O])[OH] [TcO4^-, pertechnetate]
pIC50 (hNIS [1]; [8]): 7.15

O=S(=O)(O)F [[^18F]SO3F^-] [[^18F]Fluorosulfate]
bone %ID/g relative to that in thyroid ([3]; 30 min): < 1%
time of maximum thyroid uptake ([3]; PET, normal mice): 30 min
salivary gland uptake (PET) ([3]; normal mice, 30 min): 32 ± 9 %ID/g
thyroid uptake (PET) ([3]; normal mice, 30 min): 563 ± 140 %ID/g
bone uptake (PET) ([3]; normal mice, 60 min): 3 ± 1 %ID/g
stomach uptake (PET) ([3]; normal mice, 90 min): 68 ± 21 %ID/g
time at which stomach uptake reaches a plateau [3, 10]: around 90 min
time at which thyroid and salivary gland uptake reaches a plateau [3, 10]: 30 to 45 min
RCP after standing ([4]; formulated tracer, room temperature, 4 h, IC and TLC): > 95%
RCP under acidic conditions ([4]; pH 3.0, 4 h): similarly constant
RCP after incubation with human serum ([5]; 4 h, TLC of supernatant after ethanol protein precipitation): > 95%
radioactivity associated with the protein pellet ([5]; human serum, ethanol precipitation): no significant radioactivity
bladder radioactivity (ex vivo) [6]: 15 ± 14 %ID/g
bone uptake (ex vivo) [6]: 17 ± 3 %ID/g
bone uptake (ex vivo) with perchlorate ([6]; mice administered NaClO4): not blocked
salivary gland uptake (ex vivo) with NaClO4 ([6]; mice administered NaClO4): 2.6 ± 1.7 %ID/g
stomach uptake (ex vivo) with NaClO4 ([6]; mice administered NaClO4): 3.0 ± 1.7 %ID/g
thyroid uptake (ex vivo) with NaClO4 ([6]; mice administered NaClO4): 4.3 ± 4.6 %ID/g
salivary gland uptake (ex vivo) ([6]; without NaClO4): 18 ± 4 %ID/g
stomach uptake (ex vivo) ([6]; without NaClO4): 59 ± 10 %ID/g
thyroid uptake (ex vivo) ([6]; without NaClO4): 144 ± 71 %ID/g
uptake of radiotracer in HCT116-C19 cells (hNIS [7]): Specific, blockable hNIS-mediated uptake; also recorded: Significant uptake
uptake of radiotracer in HCT116-C19 cells with NaClO4 (hNIS [7]): blocked
uptake of radiotracer in parental HCT116 cells (HCT116 cells): No uptake; also recorded: absent
